The target of series [1] is AD plaques (β-amyloid plaques) in human brain tissue homogenates (Homo sapiens, UniProt P05067). The series can be described thus: In vitro competition binding assay against [18F]-AV-45 in AD brain homogenates. In outline: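 Gray matter from human Alzheimer's brain sections with plaques, homogenized in PBS pH 7.2 (20–50 μg per tube). Incubated with [18F]-AV-45 and competitor (10−5–10−10 M, serially diluted in PBS with 0.1% BSA) in 1 mL final, 37 °C for 120 min. IMPY 600 nM defined nonspecific binding. Bound and free separated by vacuum filtration. Ki by nonlinear regression; n = 5–6.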
Chain of AD plaques (β-amyloid plaques) in human brain tissue homogenates (P05067 672-713 limits assumed): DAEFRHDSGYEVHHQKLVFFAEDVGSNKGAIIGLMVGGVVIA

The next series deals with male ICR mice. The series can be described thus: In-vivo biodistribution study in mice. More on the design: species or system mouse. The settings on record: for Blood uptake / Bone uptake / Brain uptake / Heart uptake / Kidney uptake / Liver uptake / Lung uptake / Muscle uptake / Pancreas uptake / Skin uptake / Spleen uptake: iv tail vein; for in vivo de-fluorination (from bone (femur) values): within 30 min post injection. The gist of the method:
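Normal male ICR mice (20–25 g), 6 per group, under isoflurane (1–2%, 1 L oxygen/min). Each received 25 μCi radiotracer in 0.15 mL saline via lateral tail vein. Killed by cardiac excision under anesthesia at 2 and 30 min. Organs weighed and gamma-counted. Percent dose per gram calculated against counts of 1.0% of initial dose, taken from 100-fold diluted injectate aliquots.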

Values joined by “and” are separate entries in the source; they are usually repeats but may differ in a detail not shown here. Identical values can stand only once.

Consider `CNc1ccc(/C=C/c2ccc(OCCOCCOCCNC(=O)CO/N=C/c3ccc(OCCOCCOCCF)nc3)nc2)cc1` [[^18F]23, 2-((E)-(6-(2-(2-(2-fluoroethoxy)ethoxy)ethoxy)pyridin-3-yl)methyleneaminooxy)-N-(2-(2-(2-(5-((E)-4-(methylamino)styryl)pyridin-2-yloxy)ethoxy)ethoxy)ethyl)acetamide], for which the Ki (usually the dissociation constant of the complex between target and ligand, obtained from inhibition or displacement) in series [1] was 11.8 ± 3.06 nM. In addition, in the series with male ICR mice (2 min post injection), the Blood uptake was found to be 9.34 ± 1.37 % dose/gram; the Bone uptake came to 2.00 ± 0.33 % dose/gram; the Brain uptake was 1.69 % dose/gram and 1.69 ± 0.44 % dose/gram; the Heart uptake was found to be 13.1 ± 3.08 % dose/gram. In the series on male ICR mice (2 min post injection), this compound displayed a Kidney uptake of 14.1 ± 2.85 % dose/gram, a Liver uptake of 22.2 ± 3.99 % dose/gram, a Lung uptake of 7.09 ± 1.37 % dose/gram and a Muscle uptake of 1.32 ± 0.50 % dose/gram. In the series on male ICR mice (2 min post injection), the Pancreas uptake is listed as 5.13 ± 1.08 % dose/gram, the Skin uptake was found to be 0.79 ± 0.20 % dose/gram and the Spleen uptake amounted to 4.81 ± 1.18 % dose/gram. In the series with male ICR mice (30 min post injection), this compound gave a Blood uptake of 4.94 ± 0.91 % dose/gram, a Bone uptake of 2.27 ± 0.41 % dose/gram, a Brain uptake of 0.96 ± 0.16 % dose/gram and a Heart uptake of 3.72 ± 0.84 % dose/gram. In the series on male ICR mice (30 min post injection), this compound displayed a Kidney uptake of 6.83 ± 1.93 % dose/gram, a Liver uptake of 19.1 ± 3.65 % dose/gram, a Lung uptake of 3.53 ± 0.38 % dose/gram and a Muscle uptake of 1.56 ± 0.27 % dose/gram. In the series on male ICR mice (30 min post injection), this compound returned a Pancreas uptake of 2.28 ± 0.48 % dose/gram, a Skin uptake of 1.50 ± 0.25 % dose/gram and a Spleen uptake of 3.57 ± 0.68 % dose/gram. In the series on male ICR mice, the “in vivo de-fluorination (from bone (femur) values)” value is given as “very little de-fluorination”.

In the case of `CNc1ccc(/C=C/c2ccc(OCCOCCOCCOCCOCCOCCNC(=O)CO/N=C/c3ccc(OCCOCCOCCF)nc3)nc2)cc1` [[^18F]24, 2-((E)-(6-(2-(2-(2-fluoroethoxy)ethoxy)ethoxy)pyridin-3-yl)methyleneaminooxy)-N-(17-(5-((E)-4-(methylamino)styryl)pyridin-2-yloxy)-3,6,9,12,15-pentaoxaheptadecyl)acetamide], in the series on male ICR mice (2 min post injection), the Blood uptake is on record as 4.19 ± 1.04 % dose/gram; the Bone uptake was 1.76 ± 0.31 % dose/gram; the Brain uptake is 0.48 % dose/gram and 0.48 ± 0.12 % dose/gram; the Heart uptake was found to be 12.3 ± 1.79 % dose/gram. In the series with male ICR mice (2 min post injection), the Kidney uptake came out at 15.4 ± 3.54 % dose/gram, the Liver uptake is recorded as 29.4 ± 5.09 % dose/gram, the Lung uptake is given as 3.70 ± 1.06 % dose/gram and the Muscle uptake stood at 1.42 ± 0.46 % dose/gram. For the same compound, in the series with male ICR mice (2 min post injection), the Pancreas uptake was 3.32 ± 0.58 % dose/gram, the Skin uptake was found to be 1.14 ± 0.44 % dose/gram and the Spleen uptake amounted to 3.11 ± 0.45 % dose/gram. In the series on male ICR mice (30 min post injection), the Blood uptake was 2.81 ± 0.22 % dose/gram; the Bone uptake was 1.62 ± 0.10 % dose/gram; the Brain uptake is 0.92 % dose/gram and 0.92 ± 0.11 % dose/gram; the Heart uptake was found to be 4.17 ± 0.61 % dose/gram. Further, in the series with male ICR mice (30 min post injection), the Kidney uptake amounted to 7.78 ± 0.85 % dose/gram, the Liver uptake turned out to be 10.9 ± 1.17 % dose/gram, the Lung uptake was 2.43 ± 0.33 % dose/gram and the Muscle uptake came out at 2.01 ± 0.21 % dose/gram. In the series with male ICR mice (30 min post injection), this compound gave a Pancreas uptake of 2.22 ± 0.23 % dose/gram, a Skin uptake of 1.78 ± 0.13 % dose/gram and a Spleen uptake of 1.63 ± 0.19 % dose/gram. The “in vivo de-fluorination (from bone (femur) values)” value with male ICR mice was “very little de-fluorination”.

For the origin of these results see publication PMC3086766 (Bioconjugate chemistry, 2011).
